Results from ChEMBL document CHEMBL3875208, “2-Oxoamides based on dipeptides as selective calcium-independent phospholipase A2 inhibitors” (Bioorg Med Chem, 2017).

Experiments:
[1] = target: T1, Cytosolic phospholipase A2 (Homo sapiens) (UniProt P47712); assay: Inhibition of human group-4 cPLA2 using Triton-X-100/PAPC/arachidonyl-1-14C PAPC/PIP2 substrate mixed micelles at 0.091 mole_fraction by modified dole assay relative to control
T1 sequence (whole entry): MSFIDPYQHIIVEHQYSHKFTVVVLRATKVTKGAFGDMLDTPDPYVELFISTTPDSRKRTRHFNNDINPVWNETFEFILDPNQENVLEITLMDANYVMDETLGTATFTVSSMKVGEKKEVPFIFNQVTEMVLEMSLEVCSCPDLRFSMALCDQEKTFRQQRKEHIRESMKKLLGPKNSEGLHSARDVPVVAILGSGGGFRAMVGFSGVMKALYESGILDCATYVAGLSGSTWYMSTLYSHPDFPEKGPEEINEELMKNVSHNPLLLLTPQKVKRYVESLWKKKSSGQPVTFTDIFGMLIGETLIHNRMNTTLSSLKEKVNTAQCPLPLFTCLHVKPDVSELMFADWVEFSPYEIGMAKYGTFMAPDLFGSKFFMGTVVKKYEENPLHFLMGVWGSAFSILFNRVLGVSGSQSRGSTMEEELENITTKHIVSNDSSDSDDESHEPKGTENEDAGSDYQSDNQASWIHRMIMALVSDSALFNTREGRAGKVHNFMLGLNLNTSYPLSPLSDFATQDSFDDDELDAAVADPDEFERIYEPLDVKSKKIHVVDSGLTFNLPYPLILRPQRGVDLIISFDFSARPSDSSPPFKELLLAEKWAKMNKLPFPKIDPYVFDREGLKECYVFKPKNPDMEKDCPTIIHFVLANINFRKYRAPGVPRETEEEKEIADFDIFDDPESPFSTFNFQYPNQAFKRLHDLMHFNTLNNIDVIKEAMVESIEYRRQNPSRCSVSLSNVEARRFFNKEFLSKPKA
Procedure, shortened: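 Buffer was 100 mM HEPES pH 7.5 with 90 μM CaCl2, 2 mM DTT and 0.1 mg/ml BSA. Activity was read by modified Dole assay with inhibitor at 0.091 mole fraction, added from a 5 mM DMSO stock, and expressed as percent inhibition.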

[2] = test system: Phospholipase A2 group VI, Homo sapiens; assay: Inhibition of human calcium-independent group-6A iPLA2 using Triton-X-100/PAPC/arachidonyl-1-14C PAPC substrate mixed micelles at 0.091 mole_fraction by modified dole assay relative to control
[3] = target: T2, Phospholipase A2 group V (Homo sapiens) (UniProt P39877); assay: Inhibition of human calcium-independent group-5 sPLA2 using Triton-X-100/PAPC/arachidonyl-1-14C PAPC substrate mixed micelles at 0.091 mole_fraction by modified dole assay relative to control; details: in the assay text read “group-5 sPLA2” for “calcium-independent group-5 sPLA2”
T2 sequence (whole entry): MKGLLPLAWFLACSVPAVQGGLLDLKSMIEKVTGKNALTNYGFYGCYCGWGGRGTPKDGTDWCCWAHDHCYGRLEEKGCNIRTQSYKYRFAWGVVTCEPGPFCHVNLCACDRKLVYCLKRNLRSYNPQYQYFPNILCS
Procedure, shortened: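 Human GV sPLA2 activity was measured by modified Dole assay. Inhibitor was added from a 5 mM DMSO stock to give 0.091 mole fraction in substrate, and percent inhibition was recorded.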

[4] = target: T2, Phospholipase A2 group V (Homo sapiens); assay: Inhibition of human group-5 sPLA2 using Triton-X-100/PAPC/arachidonyl-1-14C PAPC substrate mixed micelles at 0.091 mole_fraction by modified dole assay relative to control
[5] = test system: Phospholipase A2 group VI, Homo sapiens; assay: Inhibition of human calcium-independent group-6A iPLA2 using Triton-X-100/PAPC/arachidonyl-1-14C PAPC substrate mixed micelles by modified dole assay
[6] = test system: Phospholipase A2 group VI, Homo sapiens; assay: Inhibition of human calcium-independent group-6A iPLA2 using substrate mixed micelles at 0.091 mole_fraction by modified dole assay relative to control
Homo sapiens = species on record: Homo sapiens; assay: Selectivity ratio of XI50 for human group-4 cPLA2 to XI50 for human calcium-independent group-6A iPLA2

SMILES	inhibition [1]	inhibition [2]	inhibition [3]	inhibition [4]	XI50 (mole fraction) [5]	XI50 (mole fraction) [6]	Selectivity ratio (Homo sapiens)
CC[C@H](C)[C@H](NC(=O)C(=O)CCCCc1ccc(OC)cc1)C(=O)NCC(=O)OC(C)(C)C	57.3%	81.8%	48.2%				
CCCC[C@H](NC(=O)C(=O)CCCCc1ccc2ccccc2c1)C(=O)NCC(=O)O	43.1%	< 25%		< 25%			
CCCC[C@H](NC(=O)C(=O)CCCCc1ccc(OC)cc1)C(=O)OC(C)(C)C	85.7%	60%	60.6%				
CCCC[C@@H](COCC(=O)O)NC(=O)C(=O)CCCCc1ccc(OC)cc1		< 25%					
CCCC[C@H](NC(=O)C(=O)CCCCc1ccc(OC)cc1)C(=O)NCC(=O)NCC(=O)OC(C)(C)C	27.1%	66.5%		< 25%			
CCCC[C@H](NC(=O)C(=O)CCCCc1ccccc1)C(=O)NCC(=O)O	< 25%	< 25%		< 25%			
CCCC[C@@H](COCC(=O)OC(C)(C)C)NC(=O)C(=O)CCCCc1ccccc1	82.3%	76%		57.5%			
CCCC[C@H](NC(=O)C(=O)CCCCc1ccc(OC)cc1)C(=O)NCC(=O)OCc1ccccc1	52.3%	> 95%		< 25%	0.026		
CCCC[C@H](NC(=O)C(=O)CCCCc1ccc(OC)cc1)C(=O)NCCCC(=O)OCc1ccccc1	47.9%	78.3%	27.7%				
CCCC[C@@H](COCC(=O)OC(C)(C)C)NC(=O)C(=O)CCCCc1ccc(OC)cc1		93.6%					
CCCC[C@@H](COCC(=O)OCC)NC(=O)C(=O)CCCCc1ccc(OC)cc1		75.2%					
CCCC[C@H](NC(=O)C(=O)CCCCc1ccc(OC)cc1)C(N)=O	29.3%	66.2%	31.1%				
CCCCC/C=C\C/C=C\C/C=C\C/C=C\CCCC(=O)C(F)(F)F						0.028	
CCCC[C@H](NC(=O)C(=O)CCCCc1ccccc1)C(=O)NCC(=O)OC(C)(C)C	46.9%	91.1%	43.4%				
CCCC[C@H](NC(=O)C(=O)CCCCc1ccc2ccccc2c1)C(=O)NCC(=O)OC(C)(C)C	57.5%	89.1%	44.8%				
CCCC[C@H](NC(=O)C(=O)CCCCc1ccc2ccccc2c1)C(=O)NCC(=O)OCC	70.5%	77.1%		54.4%			
CCCC[C@@H](COCC(=O)OC(C)(C)C)NC(=O)C(=O)CCCCc1ccc2ccccc2c1	85.5%	88.4%	63.9%				

More lines, now with the values ahead:

inhibition [1]	inhibition [2]	inhibition [3]	inhibition [4]	XI50 (mole fraction) [5]	XI50 (mole fraction) [6]	Selectivity ratio (Homo sapiens)	SMILES
58%	92.8%		< 25%				COc1ccc(CCCCC(=O)C(=O)N[C@@H](CC(C)C)C(=O)NCCCC(=O)OC(C)(C)C)cc1
73.4%	87.1%	49.9%					CCCC[C@H](NC(=O)C(=O)CCCCc1ccc(OC)cc1)C(=O)N[C@H](C)C(=O)OC(C)(C)C
51.6%	> 95%	40.8%		0.024			COc1ccc(CCCCC(=O)C(=O)N[C@@H](CC(C)C)C(=O)NCC(=O)OC(C)(C)C)cc1
64.5%	90.1%		56.3%				CCCC[C@H](NC(=O)C(=O)CCCCc1ccc(OC)cc1)C(=O)NCCCCC(=O)OC(C)(C)C
40.2%	> 95%		45.3%	0.012			CCCC[C@H](NC(=O)C(=O)CCCCc1ccc(OC)cc1)C(=O)NCC(=O)OC(C)(C)C
57.4%	87.5%	46.6%					CCCC[C@H](NC(=O)C(=O)CCCCc1ccc(OC)cc1)C(=O)N[C@@H](C)C(=O)OC(C)(C)C
35.4%	85.7%	47.1%					COc1ccc(CCCCC(=O)C(=O)N[C@H](C(=O)NCC(=O)OC(C)(C)C)C(C)C)cc1
52.6%	> 95%	44.8%		0.007		13	CCCC[C@H](NC(=O)C(=O)CCCCc1ccc(OC)cc1)C(=O)NCCCC(=O)OC(C)(C)C
68%	> 95%	39.3%		0.04			CCCC[C@@H](NC(=O)C(=O)CCCCc1ccc(OC)cc1)C(=O)NCC(=O)OC(C)(C)C
37.8%	83.1%		32.5%				CCCC[C@H](NC(=O)C(=O)CCCCc1ccc(OC)cc1)C(=O)NCCC(=O)OC(C)(C)C
